From ChEMBL document CHEMBL4270649 (Eur J Med Chem, 2018) come the findings set out here.

The target in series [1] is T1, Dual specificity tyrosine-phosphorylation-regulated kinase 1B (Homo sapiens, UniProt Q9Y463). The following applies: 0.25 h, read-out: INH.
The nature of series [2]: Half life in human liver S9 fraction at 0.3 uM in presence of NADP+/UDPGA by LC-MS/MS analysis. The class given is ADME, subcellular. In outline:
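Compound was incubated with human S9 fraction and samples were taken at defined time points. Remaining parent was quantified by LC-MS/MS: ESI triple quadrupole, RP C18 column, water/acetonitrile with 0.1% TFA, 5–100% B over 7 min at 400 µL/min. Half-life was calculated from the remaining-parent data.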

Series [3] deals with T1, Dual specificity tyrosine-phosphorylation-regulated kinase 1B. The series is described as follows: Inhibition of full length recombinant human GST-tagged DYRK1B expressed in baculovirus expression system using KKISGRLSPIMTEQ-NH2 as substrate after 15 mins in presence of 15 uM [gamma32P]ATP by phosphor imaging analysis.
A short description of series [4]: Cytotoxicity against human HeLa cells assessed as cell viability at 3 uM after 3 days by XTT assay relative to control. Particulars: read-out: Activity. It counts as cell-based.
Series [5] can be described thus: Cytotoxicity against human HeLa cells assessed as cell viability at 10 uM after 3 days by XTT assay relative to control. It counts as cell-based. Particulars: read-out: Activity.
Series [6] in a line: Cytotoxicity against human HeLa cells assessed as cell viability at 1 uM after 3 days by XTT assay relative to control. The class given is cell-based. Particulars: read-out: Activity. On the technique in general: Tetrazolium assays rely on reduction of a dye to a coloured formazan, in cell work by metabolically active cells.
The target of series [7] is SRSF protein kinase 1 (Homo sapiens) (UniProt Q96SB4). The series is described as follows: Inhibition of full length human His-tagged SRPK1 expressed in baculovirus expression system at 1.25 uM in presence of 100 uM ATP relative to control.
Chain of SRSF protein kinase 1 (Homo sapiens) (Q96SB4 whole entry): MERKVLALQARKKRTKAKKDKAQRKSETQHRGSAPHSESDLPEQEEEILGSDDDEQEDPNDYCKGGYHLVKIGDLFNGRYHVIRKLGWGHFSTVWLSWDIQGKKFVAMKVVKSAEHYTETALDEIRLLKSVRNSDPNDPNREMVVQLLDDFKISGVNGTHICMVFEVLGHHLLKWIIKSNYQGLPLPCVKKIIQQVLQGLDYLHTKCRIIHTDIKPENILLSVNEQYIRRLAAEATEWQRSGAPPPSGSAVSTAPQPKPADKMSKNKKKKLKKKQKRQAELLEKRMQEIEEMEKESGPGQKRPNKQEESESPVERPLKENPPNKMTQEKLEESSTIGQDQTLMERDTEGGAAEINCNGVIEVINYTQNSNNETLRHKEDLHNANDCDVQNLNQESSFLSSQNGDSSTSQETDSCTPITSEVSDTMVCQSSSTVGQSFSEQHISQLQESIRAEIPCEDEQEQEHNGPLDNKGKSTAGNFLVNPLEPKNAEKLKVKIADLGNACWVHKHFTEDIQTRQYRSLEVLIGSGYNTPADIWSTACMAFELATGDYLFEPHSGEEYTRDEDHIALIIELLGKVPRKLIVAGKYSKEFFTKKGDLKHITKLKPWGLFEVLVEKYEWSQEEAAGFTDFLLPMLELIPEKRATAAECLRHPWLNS
The target of series [8] is T2, Serine/threonine-protein kinase haspin (Homo sapiens, UniProt Q8TF76).
T2 sequence (Q8TF76 whole entry): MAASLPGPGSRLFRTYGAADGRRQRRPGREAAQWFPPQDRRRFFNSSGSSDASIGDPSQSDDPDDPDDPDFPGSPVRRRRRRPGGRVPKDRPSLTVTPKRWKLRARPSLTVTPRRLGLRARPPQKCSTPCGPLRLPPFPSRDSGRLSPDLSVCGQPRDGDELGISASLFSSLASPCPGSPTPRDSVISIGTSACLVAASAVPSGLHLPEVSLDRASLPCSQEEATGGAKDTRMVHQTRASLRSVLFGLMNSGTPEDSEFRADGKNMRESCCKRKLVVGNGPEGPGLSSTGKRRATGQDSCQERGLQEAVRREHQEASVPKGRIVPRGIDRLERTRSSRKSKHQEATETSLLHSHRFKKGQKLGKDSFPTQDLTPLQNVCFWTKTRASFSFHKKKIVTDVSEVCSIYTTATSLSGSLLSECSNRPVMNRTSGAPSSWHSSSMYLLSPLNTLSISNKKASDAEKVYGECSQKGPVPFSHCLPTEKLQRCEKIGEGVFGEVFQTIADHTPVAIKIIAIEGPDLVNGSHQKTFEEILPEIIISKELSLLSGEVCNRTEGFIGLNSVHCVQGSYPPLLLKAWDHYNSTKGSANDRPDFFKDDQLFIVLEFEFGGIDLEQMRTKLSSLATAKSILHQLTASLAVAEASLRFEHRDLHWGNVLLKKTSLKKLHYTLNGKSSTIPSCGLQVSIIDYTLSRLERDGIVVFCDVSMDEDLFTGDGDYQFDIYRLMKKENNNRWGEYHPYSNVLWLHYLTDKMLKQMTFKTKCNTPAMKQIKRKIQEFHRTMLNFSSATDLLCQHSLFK
As to the kind of experiment: Inhibition of human GST-tagged haspin expressed in baculovirus expression system in presence of 100 uM ATP.

Series [9] deals with Dual specificity protein kinase CLK2 (Homo sapiens) (UniProt P49760). As to the kind of experiment: Inhibition of human GST-tagged CLK2 expressed in baculovirus expression system at 1.25 uM in presence of 100 uM ATP relative to control.
Chain of Dual specificity protein kinase CLK2 (Homo sapiens) (P49760 whole entry, looked up): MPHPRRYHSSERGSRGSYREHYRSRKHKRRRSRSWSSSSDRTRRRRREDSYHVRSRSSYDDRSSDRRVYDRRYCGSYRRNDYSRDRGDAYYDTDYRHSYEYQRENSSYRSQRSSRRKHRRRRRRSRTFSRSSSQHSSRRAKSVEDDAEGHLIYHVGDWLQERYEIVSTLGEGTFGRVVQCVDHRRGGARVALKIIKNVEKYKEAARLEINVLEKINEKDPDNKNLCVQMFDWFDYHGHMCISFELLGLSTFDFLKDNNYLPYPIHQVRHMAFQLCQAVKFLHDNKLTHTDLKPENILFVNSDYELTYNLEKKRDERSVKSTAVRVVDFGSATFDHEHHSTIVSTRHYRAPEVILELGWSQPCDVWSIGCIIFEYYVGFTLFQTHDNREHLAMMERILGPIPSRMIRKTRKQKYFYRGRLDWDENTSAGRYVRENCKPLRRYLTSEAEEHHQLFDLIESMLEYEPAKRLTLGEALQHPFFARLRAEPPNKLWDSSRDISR
Series [10] deals with T3, Dual specificity tyrosine-phosphorylation-regulated kinase 1A (Homo sapiens, UniProt Q13627). The series is described as follows: Inhibition of DYRK1A in human HeLa cells harboring GFP-SF3b1-NT assessed as reduction in SF3b1 phosphorylation at T343 residue after 18 hrs by Western blot analysis. It counts as cell-based. (In general: Immunoblotting shows a protein as a band on a membrane.)

Series [11] concerns the target T3, Dual specificity tyrosine-phosphorylation-regulated kinase 1A. As to the kind of experiment: Inhibition of recombinant human N-terminal His6-tagged DYRK1A expressed in Escherichia coli BL21(DE3) using KKISGRLSPIMTEQ-NH2 as substrate after 15 mins in presence of 15 uM [gamma32P]ATP by phosphor imaging analysis.
For series [12], the target named is T4, Serine/threonine-protein kinase 17A (Homo sapiens) (UniProt Q9UEE5).
T4 sequence (whole entry): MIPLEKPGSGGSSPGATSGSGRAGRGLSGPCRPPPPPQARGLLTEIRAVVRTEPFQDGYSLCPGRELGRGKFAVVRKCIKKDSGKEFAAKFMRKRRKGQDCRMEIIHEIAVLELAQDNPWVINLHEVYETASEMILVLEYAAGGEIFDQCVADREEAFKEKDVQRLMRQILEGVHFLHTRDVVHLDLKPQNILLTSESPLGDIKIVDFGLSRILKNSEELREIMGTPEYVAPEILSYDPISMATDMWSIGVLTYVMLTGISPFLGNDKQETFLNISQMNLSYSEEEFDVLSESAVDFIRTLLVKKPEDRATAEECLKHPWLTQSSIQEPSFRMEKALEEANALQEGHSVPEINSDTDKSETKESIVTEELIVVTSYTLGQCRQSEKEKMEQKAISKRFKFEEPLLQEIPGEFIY
The series is described as follows: Inhibition of full length human GST-tagged STK17A expressed in baculovirus expression system at 1.25 uM in presence of 100 uM ATP relative to control.

For series [13], the target named is Serine/threonine-protein kinase pim-1 (Homo sapiens) (UniProt P11309). The series is described as follows: Inhibition of full length human His-tagged PIM1 expressed in baculovirus expression system at 1.25 uM in presence of 100 uM ATP relative to control.
For series [14], the target named is BDNF/NT-3 growth factors receptor (Homo sapiens) (UniProt Q16620). As to the kind of experiment: Inhibition of human His-tagged TRK-B expressed in baculovirus expression system at 1.25 uM in presence of 100 uM ATP relative to control.
Chain of BDNF/NT-3 growth factors receptor (Homo sapiens) (Q16620 32-822 limits assumed): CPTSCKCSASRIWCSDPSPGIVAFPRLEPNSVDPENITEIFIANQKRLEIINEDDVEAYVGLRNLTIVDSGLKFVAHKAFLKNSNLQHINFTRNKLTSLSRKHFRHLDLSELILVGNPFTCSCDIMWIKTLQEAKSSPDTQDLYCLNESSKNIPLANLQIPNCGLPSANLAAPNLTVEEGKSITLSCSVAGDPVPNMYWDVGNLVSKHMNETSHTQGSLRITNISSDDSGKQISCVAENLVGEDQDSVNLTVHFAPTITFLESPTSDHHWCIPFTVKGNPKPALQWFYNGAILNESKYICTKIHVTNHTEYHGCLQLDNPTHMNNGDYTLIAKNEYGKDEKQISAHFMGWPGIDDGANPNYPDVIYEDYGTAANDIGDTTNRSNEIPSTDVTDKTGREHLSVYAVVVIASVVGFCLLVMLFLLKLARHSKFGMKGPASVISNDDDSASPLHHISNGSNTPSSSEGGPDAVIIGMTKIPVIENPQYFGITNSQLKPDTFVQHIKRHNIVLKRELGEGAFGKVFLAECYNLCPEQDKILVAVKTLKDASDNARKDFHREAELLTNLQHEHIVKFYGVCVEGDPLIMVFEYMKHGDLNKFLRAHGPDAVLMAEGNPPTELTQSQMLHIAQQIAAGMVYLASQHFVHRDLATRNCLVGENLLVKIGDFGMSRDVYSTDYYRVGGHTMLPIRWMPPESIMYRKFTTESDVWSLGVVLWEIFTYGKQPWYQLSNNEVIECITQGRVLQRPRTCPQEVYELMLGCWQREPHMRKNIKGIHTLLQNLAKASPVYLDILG
Series [15] concerns the target T3, Dual specificity tyrosine-phosphorylation-regulated kinase 1A. The series is described as follows: Inhibition of recombinant human N-terminal His6-tagged DYRK1A expressed in Escherichia coli BL21(DE3) at 1.25 uM using KKISGRLSPIMTEQ-NH2 as substrate after 15 mins in presence of 15 uM [gamma32P]ATP by phosphor imaging analysis relative to control.
Series [16] concerns the target Casein kinase I isoform delta (Homo sapiens) (UniProt P48730). The series is described as follows: Inhibition of CK1delta (unknown origin) at 1.25 uM in presence of 100 uM ATP relative to control.
Series [17] concerns the target Homeodomain-interacting protein kinase 1 (Homo sapiens) (UniProt Q86Z02). As to the kind of experiment: Inhibition of human GST-tagged HIPK1 expressed in baculovirus expression system at 1.25 uM in presence of 100 uM ATP relative to control.
For series [18], the target named is Myosin light chain kinase 2, skeletal/cardiac muscle (Homo sapiens) (UniProt Q9H1R3). The series is described as follows: Inhibition of human full length GST-tagged MLCK2 expressed in baculovirus expression system at 1.25 uM in presence of 100 uM ATP relative to control.
Chain of Myosin light chain kinase 2, skeletal/cardiac muscle (Homo sapiens) (Q9H1R3 whole entry, the tested form may be a part): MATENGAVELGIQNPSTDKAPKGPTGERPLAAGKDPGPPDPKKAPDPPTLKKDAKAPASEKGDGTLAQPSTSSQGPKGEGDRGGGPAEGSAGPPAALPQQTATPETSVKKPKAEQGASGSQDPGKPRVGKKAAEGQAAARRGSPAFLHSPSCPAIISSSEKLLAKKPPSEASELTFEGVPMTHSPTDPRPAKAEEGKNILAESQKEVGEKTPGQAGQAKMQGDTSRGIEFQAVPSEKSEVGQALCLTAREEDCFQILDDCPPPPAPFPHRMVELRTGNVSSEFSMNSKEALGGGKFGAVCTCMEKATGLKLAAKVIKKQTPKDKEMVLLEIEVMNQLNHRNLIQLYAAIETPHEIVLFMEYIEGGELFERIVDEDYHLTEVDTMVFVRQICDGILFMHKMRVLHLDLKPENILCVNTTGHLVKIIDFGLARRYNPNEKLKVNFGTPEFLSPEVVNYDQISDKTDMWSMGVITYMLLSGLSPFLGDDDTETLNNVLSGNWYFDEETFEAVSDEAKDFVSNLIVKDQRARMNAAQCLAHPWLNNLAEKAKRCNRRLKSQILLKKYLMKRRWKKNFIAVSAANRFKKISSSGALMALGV
The target of series [19] is Dual specificity protein kinase CLK1 (Homo sapiens, UniProt P49759). As to the kind of experiment: Inhibition of recombinant human GST-tagged CLK1 (129 to 484 residues) expressed in Escherichia coli using GRSRSRSRSRSRSRSR as substrate after 15 mins in presence of 15 uM [gamma32P]ATP by phosphor imaging analysis.
Series [20] concerns the target Cyclin-dependent kinase 5/CDK5 activator 1 (Homo sapiens) (UniProt Q00535+Q15078). The series is described as follows: Inhibition of full length human GST/His-tagged CDK5/p25 expressed in baculovirus expression system at 1.25 uM in presence of 100 uM ATP by Z'-Lyte assay relative to control.
Series [21] deals with T2, Serine/threonine-protein kinase haspin. As to the kind of experiment: Inhibition of human GST-tagged haspin expressed in baculovirus expression system at 1.25 uM in presence of 100 uM ATP relative to control.

Molecules are shown by their SMILES. pIC50: −log10 of the molar value. Active and inactive are the calls of the source. The rule behind the calls is not given here.

T1 sequence (Q9Y463 whole entry): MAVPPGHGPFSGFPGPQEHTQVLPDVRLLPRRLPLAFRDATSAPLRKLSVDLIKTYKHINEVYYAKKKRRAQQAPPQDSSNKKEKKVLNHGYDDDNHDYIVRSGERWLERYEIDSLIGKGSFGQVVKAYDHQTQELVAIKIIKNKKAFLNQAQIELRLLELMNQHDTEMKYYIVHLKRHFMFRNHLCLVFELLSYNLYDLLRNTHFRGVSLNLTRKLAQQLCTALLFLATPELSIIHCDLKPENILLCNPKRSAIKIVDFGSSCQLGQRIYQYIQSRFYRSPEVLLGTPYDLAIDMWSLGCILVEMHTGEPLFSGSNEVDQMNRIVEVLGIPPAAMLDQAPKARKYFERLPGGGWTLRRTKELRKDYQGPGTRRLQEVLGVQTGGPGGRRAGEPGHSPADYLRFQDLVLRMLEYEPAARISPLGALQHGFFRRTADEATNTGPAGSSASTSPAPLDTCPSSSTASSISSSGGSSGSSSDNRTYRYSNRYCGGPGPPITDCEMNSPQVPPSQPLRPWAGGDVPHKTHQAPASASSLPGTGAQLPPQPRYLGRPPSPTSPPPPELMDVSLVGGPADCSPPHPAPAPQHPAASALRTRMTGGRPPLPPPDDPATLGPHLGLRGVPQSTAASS
Chain of Casein kinase I isoform delta (Homo sapiens) (P48730 whole entry, looked up, canonical isoform): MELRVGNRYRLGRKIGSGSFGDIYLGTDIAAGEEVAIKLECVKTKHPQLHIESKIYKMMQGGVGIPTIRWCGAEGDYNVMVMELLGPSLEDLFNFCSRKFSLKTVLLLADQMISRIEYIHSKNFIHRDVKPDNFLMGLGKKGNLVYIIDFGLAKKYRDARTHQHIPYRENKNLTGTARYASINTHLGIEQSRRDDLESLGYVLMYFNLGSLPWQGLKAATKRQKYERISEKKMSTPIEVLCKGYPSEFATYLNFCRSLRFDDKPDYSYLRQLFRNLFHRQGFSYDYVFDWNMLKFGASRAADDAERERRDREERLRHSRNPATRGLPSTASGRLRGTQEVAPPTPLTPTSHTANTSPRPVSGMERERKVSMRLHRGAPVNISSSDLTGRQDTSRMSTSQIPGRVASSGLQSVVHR
Chain of Homeodomain-interacting protein kinase 1 (Homo sapiens) (Q86Z02 whole entry, looked up): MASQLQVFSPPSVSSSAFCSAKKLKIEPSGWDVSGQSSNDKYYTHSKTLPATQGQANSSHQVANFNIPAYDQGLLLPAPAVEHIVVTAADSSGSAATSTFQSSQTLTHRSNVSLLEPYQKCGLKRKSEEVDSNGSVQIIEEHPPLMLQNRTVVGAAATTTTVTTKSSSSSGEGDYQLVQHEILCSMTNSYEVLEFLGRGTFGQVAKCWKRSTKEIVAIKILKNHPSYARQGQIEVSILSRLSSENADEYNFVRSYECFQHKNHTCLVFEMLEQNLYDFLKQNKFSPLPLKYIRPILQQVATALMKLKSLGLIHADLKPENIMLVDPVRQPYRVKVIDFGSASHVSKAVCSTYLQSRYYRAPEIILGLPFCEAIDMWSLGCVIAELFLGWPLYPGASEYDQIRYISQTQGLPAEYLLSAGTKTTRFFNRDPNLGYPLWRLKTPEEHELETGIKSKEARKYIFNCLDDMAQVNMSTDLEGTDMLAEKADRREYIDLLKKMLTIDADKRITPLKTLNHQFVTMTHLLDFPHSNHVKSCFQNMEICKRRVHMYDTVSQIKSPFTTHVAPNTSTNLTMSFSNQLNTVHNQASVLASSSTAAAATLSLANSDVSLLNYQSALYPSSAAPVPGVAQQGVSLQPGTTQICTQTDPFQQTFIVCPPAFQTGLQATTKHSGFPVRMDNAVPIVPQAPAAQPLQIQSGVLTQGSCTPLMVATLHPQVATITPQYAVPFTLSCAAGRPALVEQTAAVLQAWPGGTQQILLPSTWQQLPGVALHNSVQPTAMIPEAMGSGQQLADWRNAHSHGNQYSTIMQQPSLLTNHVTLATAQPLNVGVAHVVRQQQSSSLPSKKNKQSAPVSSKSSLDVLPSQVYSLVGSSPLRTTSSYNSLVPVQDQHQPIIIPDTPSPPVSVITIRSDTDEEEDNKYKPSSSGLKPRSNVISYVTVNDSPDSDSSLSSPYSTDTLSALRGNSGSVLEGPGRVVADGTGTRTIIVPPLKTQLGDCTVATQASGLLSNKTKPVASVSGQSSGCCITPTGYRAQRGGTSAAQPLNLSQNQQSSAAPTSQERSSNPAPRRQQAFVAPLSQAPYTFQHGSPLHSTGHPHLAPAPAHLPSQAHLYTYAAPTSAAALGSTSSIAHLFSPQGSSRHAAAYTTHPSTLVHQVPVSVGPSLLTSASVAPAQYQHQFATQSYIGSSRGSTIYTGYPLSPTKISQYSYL

Turning to `O=C(Nc1cncc(-c2cc(-c3cccnc3)cs2)c1)C1CCCCC1`, in series [1], the inhibition at 0.25 µM was found to be 51%.

On to `O=C(Nc1cncc(-c2cc(-c3cn[nH]c3)cs2)c1)C1CC1`, for which the inhibition at 0.25 µM in series [1] worked out at 58.1%. In series [2], the half-life (commonly the time in which the quantity being followed falls by half) at 0.3 µM was found to be 2.45 h. Moreover, in series [3], the pIC50 (commonly the negative decadic logarithm of the IC50, by convention in mol/L) was 6.86.

In the case of `O=C(CN1CCOCC1)Nc1cncc(-c2cc(-c3cccnc3)cs2)c1`, the inhibition at 0.25 µM in series [1] was determined as 13.9%.

In the case of `CCn1cc(-c2csc(-c3cncc(NC(=O)C4CC4)c3)c2)cn1`, in series [1], the inhibition at 0.25 µM was determined as 57%.

As for `O=C(Nc1cncc(-c2cc(-c3cccnc3)cs2)c1)C1CCNC1` (stereo not given), in series [1], the inhibition at 0.25 µM was 62.7%. In addition, the pIC50 in series [3] is 6.88.

For `CC(=O)Nc1cncc(-c2cc(-c3cccnc3)cs2)c1`, the viability at 72 h, 3 µM in [4] was found to be 95%. In addition, in [1], the inhibition at 0.25 µM came out at 40.3%. Also, in [5], the viability at 72 h, 10 µM worked out at 83%. The viability at 72 h, 1 µM in series [6] worked out at 98%.

Regarding `CS(=O)(=O)Nc1cncc(-c2cc(-c3cccnc3)cs2)c1`, the inhibition at 0.25 µM in series [1] was found to be 23.5%.

`O=C(CN1CCCCC1)Nc1cncc(-c2cc(-c3cccnc3)cs2)c1`: the inhibition at 0.25 µM in series [1] was 51.8%.

Regarding `CC(C)n1cc(-c2csc(-c3cncc(NC(=O)C4CC4)c3)c2)cn1`, the inhibition at 0.25 µM in [1] was 0.7%.

As for `O=C(Nc1cncc(-c2cc(-c3cccnc3)cs2)c1)C1CCC1`, the inhibition at 0.25 µM in series [1] came out at 81%. For the same molecule, the negative logarithm of the IC50 (pIC50) in series [3] was 6.66.

`CCN(C(=O)C1CC1)c1cncc(-c2cc(-c3cccnc3)cs2)c1`: in series [1], the inhibition at 0.25 µM is 14.6%.

Turning to `O=C(Nc1cncc(-c2cc(-c3cccnc3)cs2)c1)C1CC1`, the inhibition in series [7] is 2%; in [9], 21%; in series [10] it was “Dose-dependent effect”; in [12], 51.3%; in [14], 8%; in series [15] it was 89%. Besides, the inhibition in series [16] turned out to be 4%; in series [17], 1%; in series [18], 12.1%; in series [20] it was 1%. Further, the negative logarithm of the IC50 (pIC50) in [8] was 7.12; in series [10] it was 7.37; in series [11] it was 8.49; in series [19] it was 6.57; in series [3] it was 7.14. In addition, in series [13], the inhibition entry was “inactive”. Also, the viability at 72 h, 3 µM in series [4] amounted to 102%. Moreover, in series [1], the inhibition at 0.25 µM was 40%. In addition, the inhibition at 1.25 µM in series [21] came out at 72%. Further, in series [2], the half-life at 0.3 µM is 2.4 h. Further, the viability at 72 h, 10 µM in series [5] is 98%. In [6], the viability at 72 h, 1 µM was 99%.

In the case of `Cn1cc(-c2csc(-c3cncc(NC(=O)C4CC4)c3)c2)cn1`, the inhibition at 0.25 µM in series [1] stood at 78.6%. In addition, the pIC50 in [3] was 7.17.

In the case of `CN(C(=O)C1CC1)c1cncc(-c2cc(-c3cccnc3)cs2)c1`, the inhibition at 0.25 µM in series [1] is 0.9%.

`CC(C)(C)OC(=O)N1CCC(C(=O)Nc2cncc(-c3cc(-c4cccnc4)cs3)c2)C1` (stereo not given): the inhibition at 0.25 µM in [1] came out at 34.9%.

For the molecule `O=C(Cc1nnn[nH]1)Nc1cncc(-c2cc(-c3cccnc3)cs2)c1`, the inhibition at 0.25 µM in series [1] worked out at 38.5%.

As for `CCC(=O)Nc1cncc(-c2cc(-c3cccnc3)cs2)c1`, the inhibition at 0.25 µM in [1] was found to be 49.3%.

Take `O=C(Nc1cncc(-c2cccs2)c1)C1CC1`: the inhibition at 0.25 µM in series [1] worked out at 0%.

Regarding `CCCn1cc(-c2csc(-c3cncc(NC(=O)C4CC4)c3)c2)cn1`, in [1], the inhibition at 0.25 µM came out at 65.7%. The pIC50 in series [3] is 7.01.

Regarding `CN[C@@H]1C[C@H]2O[C@@](C)([C@@H]1OC)n1c3ccccc3c3c4c(c5c6ccccc6n2c5c31)C(=O)NC4` [STAUROSPORINE], the viability at 72 h, 1 µM in series [6] is 33%.
